Tests used:
Format in all cases: in vivo, human
[1] = test system: subjects with type 1 diabetes; assay: Euglycemic clamp pharmacodynamics; details: for Clamp stopped prematurely due to BG reaching threshold (≥200 mg/dL for 30 min): number of subjects after 0.3 U/kg single dose; for GIR-AUC0–12h treatment ratio, point estimate (90% CI): 0.3 U/kg single dose, euglycemic clamp
Outline: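 Randomized, double-blind, 3-period crossover in adult males with T1D; fasted single 0.3 U/kg subcutaneous dose after basal-insulin washout (≥48 h), glulisine stopped ≥10 min predose, BG stable ≥1 h without glucose. A Biostator tracked arterialized venous BG and GIR continuously for 12 h, calibrated every 30 min. Stopped early if BG exceeded 200 mg/dL without glucose for 30 min. Weight-standardized GIR-AUC0–12h given as ratio of geometric means (90% CI).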

[2] = Plasma insulin aspart pharmacokinetics after single subcutaneous dose; details: linear mixed effects model, 0.3 U/kg single dose
Outline: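 Adults with type 1 diabetes, off basal insulin ≥48 h and fasted overnight, clamped at blood glucose 100 mg/dL before subcutaneous dosing. Plasma was separated within 20 min and stored at −60 to −80°C. Samples were assayed by LC-MS/MS (100–8000 pg/mL, LLOQ 100 pg/mL) and censored at any rescue insulin. AUCs used the log-linear trapezoidal rule. Log-parameters were analysed by mixed model and back-transformed with 90% CI.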

[3] = test system: subjects with type 1 diabetes; assay: Safety and tolerability; details: single 0.3 U/kg dose
Outline: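 Adult males with T1D each got a fasted single subcutaneous 0.3 U/kg dose per period in a double-blind 3-period crossover under 12 h euglycemic clamp. Safety was assessed by 12-lead ECG, vital signs, routine laboratory tests, physical examination, adverse event reporting and injection-site reaction assessment. Treatment-emergent events were counted as subjects reporting per treatment.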

[4] = ratio of geometric means vs. NN-Asp-EU
[5] = ratio of geometric means vs. NN-Asp-US

| Substance | Clamp stopped prematurely due to BG reaching threshold (≥200 mg/dL for 30 min) [1] | INS-AUCinf treatment ratio, point estimate (90% CI) [2, 4] | INS-AUClast treatment ratio, point estimate (90% CI) [2, 4] | INS-Cmax treatment ratio, point estimate (90% CI) [2, 4] | GIR-AUC0–12h treatment ratio, point estimate (90% CI) [1, 4] | INS-AUCinf treatment ratio, point estimate (90% CI) [2, 5] | INS-AUClast treatment ratio, point estimate (90% CI) [2, 5] | INS-Cmax treatment ratio, point estimate (90% CI) [2, 5] | Tolerability [3] | GIR-AUC0–12h treatment ratio, point estimate (90% CI) [1, 5] |
| --- | --- | --- | --- | --- | --- | --- | --- | --- | --- | --- |
| insulin aspart [NN-Asp-EU] | 15 subjects |  |  |  |  |  |  |  |  |  |
| insulin aspart [NN-Asp-US] | 18 subjects | 1.00 (0.95–1.04) | 1.00 (0.95–1.05) | 1.04 (0.96–1.12) | 0.97 (0.90–1.05) |  |  |  |  |  |
| insulin aspart [SAR-Asp] | 17 subjects | 0.92 (0.88–0.96) | 0.93 (0.88–0.97) | 0.97 (0.90–1.05) | 0.96 (0.89–1.04) | 0.92 (0.88–0.96) | 0.93 (0.89–0.98) | 0.93 (0.87–1.01) | well tolerated | 0.99 (0.91–1.07) |

From PMC7104901 (Diabetes Technology & Therapeutics, 2020)
